For 1 compound, Activity and IC50 results are on record in ChEMBL document CHEMBL2440054, “Largazole Arrests Cell Cycle at G1 Phase and Triggers Proteasomal Degradation of E2F1 in Lung Cancer Cells” (ACS Med Chem Lett, 2013).

In experiment [1] the target is T1, Retinoblastoma-associated protein (Homo sapiens) (UniProt P06400).
T1 sequence (whole entry): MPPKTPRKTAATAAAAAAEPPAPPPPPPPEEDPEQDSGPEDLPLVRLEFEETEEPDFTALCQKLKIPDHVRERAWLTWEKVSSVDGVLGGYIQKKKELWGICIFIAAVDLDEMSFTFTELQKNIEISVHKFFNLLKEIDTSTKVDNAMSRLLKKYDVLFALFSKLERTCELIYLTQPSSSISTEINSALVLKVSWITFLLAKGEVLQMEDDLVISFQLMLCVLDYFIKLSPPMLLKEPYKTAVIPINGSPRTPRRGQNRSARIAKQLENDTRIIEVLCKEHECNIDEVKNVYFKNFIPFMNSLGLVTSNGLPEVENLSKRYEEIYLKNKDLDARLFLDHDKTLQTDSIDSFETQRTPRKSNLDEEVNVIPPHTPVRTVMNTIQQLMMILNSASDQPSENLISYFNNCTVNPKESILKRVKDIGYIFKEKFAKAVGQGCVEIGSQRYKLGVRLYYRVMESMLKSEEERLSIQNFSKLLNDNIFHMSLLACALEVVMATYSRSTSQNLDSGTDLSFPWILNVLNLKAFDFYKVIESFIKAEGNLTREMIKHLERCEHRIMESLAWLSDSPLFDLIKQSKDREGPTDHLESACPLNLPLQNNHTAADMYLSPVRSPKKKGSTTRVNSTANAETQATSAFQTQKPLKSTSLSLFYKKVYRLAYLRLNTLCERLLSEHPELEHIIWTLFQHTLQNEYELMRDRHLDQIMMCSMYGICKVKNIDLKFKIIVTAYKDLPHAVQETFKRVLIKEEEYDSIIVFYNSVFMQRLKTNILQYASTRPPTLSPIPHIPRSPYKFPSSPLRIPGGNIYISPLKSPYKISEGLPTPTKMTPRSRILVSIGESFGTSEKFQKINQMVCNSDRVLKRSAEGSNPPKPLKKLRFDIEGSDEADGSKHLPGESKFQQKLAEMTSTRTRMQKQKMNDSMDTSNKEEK
As to the kind of experiment: Dephosphorylation of Rb in human A549 cells assessed as increase in Rb-E2F1 interaction at 0.1 uM after 8 hrs by immunoprecipitation and Western blotting analysis. The experiment is classed as cell-based. The method, boiled down: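 A549 cells treated with 0.1 μM largazole for 8 h and lysed. Lysates immunoprecipitated, then Western blotted with the indicated antibodies.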

A further experiment concerns NCI-H460. The experiment is described as follows: Cell cycle arrest in human NCI-H460 cells assessed as accumulation at G2 phase at 0.1 uM after 24 hrs by propidium iodide staining-based flow cytometric analysis (reference value: 9.5%). The format is functional. Background: Flow cytometry measures light scatter and fluorescence of single cells or particles in a stream.

The nature of experiment [2]: Cytotoxicity against human 95-D cells after 48 hrs by CCK-8 assay. The experiment is classed as functional, cell-based. Put shortly: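 Cells treated with a range of largazole concentrations for 48 h. Proliferation read by CCK-8 assay; IC50 derived from the concentration series.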
In general terms: Tetrazolium dyes change colour on reduction, which living cells bring about.

Structures are written as SMILES. The source made the active and inactive calls. The calls are words filed in the database; no cut-off is given here.

Take `CCCCCCCC(=O)SCC/C=C/[C@@H]1CC(=O)NCc2nc(cs2)C2=N[C@@](C)(CS2)C(=O)N[C@@H](C(C)C)C(=O)O1` [LARGAZOLE]: the outcome in experiment [1] was Active. Moreover, the Activity with NCI-H460 turned out to be 5.3%. In addition, in experiment [2], the IC50 (usually the concentration that inhibits the measured activity by half) came out at 420 nM.
